Results as given in BindingDB's records for doi:10.1016/j.bmcl.2009.02.010 (Konkuk University, 2009).

Key:
[1] = target: T1, Replicase polyprotein 1ab (Severe acute respiratory syndrome coronavirus, UniProt P0C6X7); experiment: Inhibition of ATPase activity of SCV helicase assessed as phosphate release by colorimetric assay
In short: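 Purified SCV NTPase/helicase (400 nM in 50 mM Tris/HCl pH 6.6) preincubated with compounds for 5 min at rt. Stopped with malachite green/molybdate reagent in 1 M HCl. A620 read after 5 min, with phosphate from a standard curve.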

[2] = target: T1, Replicase polyprotein 1ab; experiment: Inhibition of SCV helicase assessed as duplex-DNA unwinding by FRET based assay
In short: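 Substrate was 25-bp dsDNA with a 20-dT 5′-overhang. SCV helicase (150 nM in 20 mM HEPES pH 7.4) preincubated with compounds for 5 min at rt. Started with 5X reaction solution (5 mM MgCl2, 45 mM ATP, 25 mM DTT, 100 nM dsDNA substrate as 5X concentrations), then 2 min at 37 °C. Stopped with EDTA plus unmodified trap oligomer, with FRET read-out.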

Compound | IC50 [1] | IC50 [2]
O=C(O)C(=O)CC(=O)c1ccc(OCc2ccc(Cl)cc2)cc1 [4-(4-(4-chlorobenzyloxy)phenyl)-2-hydroxy-4-oxobut-2-enoic acid] | > 50 µM | > 50 µM
O=C(O)C(=O)CC(=O)c1ccccc1OCc1ccccc1 | > 50 µM | > 50 µM
O=C(O)C(=O)CC(=O)c1cccc(OCc2ccccc2)c1 | > 50 µM | > 50 µM
